# Published values gathered from unrelated publications.
# Lines come from different studies, so protocols differ.
# Target: Dual specificity tyrosine-phosphorylation-regulated kinase 3 (DYRK3, Homo sapiens, UniProt O43781)
# Residues used in one study (O43781 1-588): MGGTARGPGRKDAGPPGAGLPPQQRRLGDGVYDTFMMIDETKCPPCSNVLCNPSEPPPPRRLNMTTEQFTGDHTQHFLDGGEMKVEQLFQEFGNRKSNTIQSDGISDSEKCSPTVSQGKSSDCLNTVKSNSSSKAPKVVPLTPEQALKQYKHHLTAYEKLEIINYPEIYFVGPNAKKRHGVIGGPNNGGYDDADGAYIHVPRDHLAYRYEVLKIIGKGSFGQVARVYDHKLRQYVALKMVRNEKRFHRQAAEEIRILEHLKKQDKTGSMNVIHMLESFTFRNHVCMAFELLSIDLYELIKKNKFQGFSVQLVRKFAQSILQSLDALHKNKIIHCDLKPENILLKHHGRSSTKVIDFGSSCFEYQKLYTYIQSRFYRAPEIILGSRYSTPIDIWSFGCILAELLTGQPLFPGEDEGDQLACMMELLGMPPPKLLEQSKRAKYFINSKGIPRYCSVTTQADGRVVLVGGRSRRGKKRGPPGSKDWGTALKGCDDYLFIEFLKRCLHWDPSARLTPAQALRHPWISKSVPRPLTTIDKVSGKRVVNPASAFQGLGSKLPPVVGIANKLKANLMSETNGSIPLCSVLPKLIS
Structure (SMILES),effect on,action,technique,tested at,endpoint,result
Cc1cc(NC(=O)c2cccc3cc(-c4cccc5[nH]nc(N)c45)ccc23)ccc1F,enzyme activity,inhibitor,,0.1 µM,activity vs control,105%
COc1cccc(CCNc2nc3cc(C(=O)O)ccc3c3cnccc23)c1,enzyme activity,inhibitor,radiometric,1 µM,remaining activity,11%
COc1cc(Nc2cnc(C#N)c(O[C@H](C)CN(C)C)n2)ncc1-c1cnn(C)c1,enzyme activity,inhibitor,radiometric,1 µM,remaining activity,98%
O=C(O)c1ccc2c(c1)nc(NCc1ccccc1)c1ccncc12,enzyme activity,inhibitor,radiometric,1 µM,remaining activity,21%
COc1cc(-c2cc(-c3ccc(N4CCNCC4)cc3)cnc2C)cc(OC)c1OC,enzyme activity,inhibitor,,1 µM,inhibition,1%
COc1cc2ncnc(Nc3ccc(Oc4ccccc4)cc3C)c2cc1OC,enzyme activity,inhibitor,,1 µM,inhibition,1%
Cn1cnc(Br)c1C1=CN(c2ncnc3[nH]cnc23)CCS1,enzyme activity,inhibitor,radiometric,2 µM,inhibition,98%
O=C1NC(=O)c2cc(Nc3ccc(F)cc3)c(Nc3ccc(F)cc3)cc21,cell-free assay,,,0.5 µM,remaining signal,97.1%
O=C(O)c1ccc2c(c1)nc(NCc1ccccc1)c1ncncc12,enzyme activity,inhibitor,radiometric,1 µM,remaining activity,31%
COc1cc(/C=C/C(=O)CC(=O)/C=C/c2ccc(O)c(OC)c2)ccc1O,enzyme activity,inhibitor,,1 µM,activity vs control,11%
O=C(O)c1ccc2c(c1)nc(Nc1ccc(F)c(Cl)c1)c1ncncc12,enzyme activity,inhibitor,radiometric,1 µM,remaining activity,8%
CCCS(=O)(=O)Nc1ccc(F)c(C(=O)c2c[nH]c3ncc(-c4ccc(Cl)cc4)cc23)c1F,enzyme activity,inhibitor,,1 µM,inhibition,< 10%
O=C(Nc1cnn(-c2csc(C(=O)NC3COC3)c2)c1)Nc1ccccc1Cl,enzyme activity,inhibitor,,5 µM,remaining activity,93.3%
